From ChEMBL document CHEMBL2021827, “Caspase-1 inhibitors from an extremophilic fungus that target specific leukemia cell lines” (2012) come the findings set out here.

The subject of experiment [1] is THP-1. Briefly: Inhibition of IL-1beta production in human THP1 cells at 250 uM by ELISA. The experiment is classed as functional, cell-based. In a few lines: (§1)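 THP-1 cells are kept in RPMI with 10% FBS, 0.05 mM 2-mercaptoethanol, sodium pyruvate and penicillin/streptomycin/amphotericin B. They are differentiated with PMA (1 µg/mL) 24 h beforehand, scraped, and resuspended at 1.0 × 10^6 cells/mL. Cells are co-exposed to compound, LPS (20 ng/mL) and TiO2 nanowires (100 µg/mL) for 24 h at 37 °C in CO2. Supernatant IL-1β is measured by ELISA read at 490 nm.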
In general terms: In an ELISA, binding on a coated surface is turned into a signal by an enzyme label.

For the next experiment, the system named is SR. Briefly: Cytotoxicity against human SR cells by MTS assay. The experiment is classed as functional. For orientation: Formazan colour is commonly taken as a measure of viable cells.
For experiment [2], the system named is THP-1. Briefly: Inhibition of IL-1beta production in human THP1 cells at 50 uM by dilution assay. It is filed as functional, cell-based. In a few lines:
as §1

The next experiment has as its target T1, Caspase-1 (Homo sapiens) (UniProt P29466).
T1 sequence (whole entry): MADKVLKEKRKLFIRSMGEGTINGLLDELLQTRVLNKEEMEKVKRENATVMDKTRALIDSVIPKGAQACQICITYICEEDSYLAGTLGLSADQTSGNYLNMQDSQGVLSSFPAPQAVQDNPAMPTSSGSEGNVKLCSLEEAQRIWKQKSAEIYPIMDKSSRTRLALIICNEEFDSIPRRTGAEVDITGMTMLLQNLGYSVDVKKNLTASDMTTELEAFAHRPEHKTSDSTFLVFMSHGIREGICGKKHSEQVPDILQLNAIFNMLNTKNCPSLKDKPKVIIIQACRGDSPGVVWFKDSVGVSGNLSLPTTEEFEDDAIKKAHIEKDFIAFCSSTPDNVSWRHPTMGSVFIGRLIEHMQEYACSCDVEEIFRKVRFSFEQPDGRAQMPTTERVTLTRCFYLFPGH
Briefly: Inhibition of caspase-1 in human THP1 cells after 24 hrs by fluorometric assay. The experiment is classed as cell-based. Conditions: THP-1.

The subject of another experiment is Leukemia cell. Briefly: Cytotoxicity against human leukemia cells by MTS assay. The experiment is classed as functional, cell-based.
In another experiment the test system is HL-60(TB). Briefly: Cytotoxicity against human HL-60(TB) cells by MTS assay. The experiment is classed as functional.
A further experiment concerns CCRF-CEM. Briefly: Cytotoxicity against human CCRF-CEM cells by MTS assay. It is filed as functional.
The next experiment relates to RPMI-8226. Briefly: Cytotoxicity against human RPMI8226 cells by MTS assay. The experiment is classed as functional.
Experiment [3] concerns THP-1. Briefly: Inhibition of IL-1beta production in human THP1 cells at 5 uM by dilution assay. The experiment is classed as functional, cell-based. In a few lines:
as §1

Each structure is given as a SMILES string. Activity calls are given as the source filed them. The rule behind the calls is not given here.

Turning to `C/C=C/c1cc(=O)c([C@@H]2OC(=O)c3cc(OC)cc(OC)c32)co1`, the inhibition entry with THP-1 [1] is “Active”.

Consider `C/C=C/C1=CC2=CC(=O)[C@](C)(O)[C@H](OC(=O)c3c(C)cc(O)cc3O)[C@H]2CO1` [BERKAZAPHILONE C], for which, in the experiment with SR, it took 380 nM to inhibit growth by half (GI50). For the same compound, the inhibition entry with THP-1 [1] and in the experiment with THP-1 [2] was “Active” throughout. The compound further came in with an IC100 at Caspase-1 (Homo sapiens) of 25 µM. The result in the experiment on Leukemia cell was Active.

For the compound `COc1cc(OC)c2c(c1)C(=O)O[C@H]2c1coc(C)cc1=O` [PENISIMPLICISSIN], the inhibition result with THP-1 [1] was “Active”. Further, the GI50 – broadly, the concentration at which growth is held to half of that of the control – in the experiment with HL-60(TB) was 1480 nM; in the experiment with CCRF-CEM, 200 nM. Besides, the outcome in the experiment with Leukemia cell was Active.

Consider `C/C=C/C1=CC2=CC(=O)[C@](C)(OC(=O)c3c(C)cc(O)cc3O)[C@H](O)[C@H]2CO1` [BERKAZAPHILONE B], for which the inhibition entry in the experiment on THP-1 [1] and with THP-1 [3] was “Active” throughout. The compound also came in with an IC100 on Caspase-1 (Homo sapiens) of 25 µM. Also, it took 2140 nM to inhibit growth with RPMI-8226 by half (GI50). Moreover, the outcome in the experiment with Leukemia cell was Active.

In the case of `CCCc1cc(=O)c([C@@H]2OC(=O)c3cc(OC)cc(OC)c32)co1`, in the experiment on THP-1 [1], the inhibition entry is “Active”. Also, the result in the experiment with HL-60(TB) was inactive. Also, the inhibition entry at Caspase-1 (Homo sapiens) was “inactive”.
